From ChEMBL document CHEMBL4480455, “Anti-inflammatory Property of Imperatorin on Alveolar Macrophages and Inflammatory Lung Injury” (J Nat Prod, 2019)
Active and inactive are the calls of the source. The calls are words filed in the database; no cut-off is given here.

Key:
[1] = target: T1, I-kappa-B kinase (Mus musculus) (UniProt Q60680+O88351+O88522); assay: Inhibition of zymosan-induced IKK phosphorylation in mouse MHS cells assessed as phosphorylated IKK level at 1.5 ug/ml by Western blot analysis relative to tubulin (reference value: 1.8); type: cell-based
In short: (§1)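 MH-S cells pretreated, then stimulated with zymosan 10 μg/mL. Phospho-JAK1 (Y1022/1023), phospho-STAT3 (Y705) and phospho-IKKα/β detected by Western blot against total protein and tubulin. Zymosan time course 1–30 min for JAK1/STAT3 and 1–60 min for IKK. Normalized to control; mean ± SD, n≥3.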

[2] = target: Signal transducer and activator of transcription 3 (Mus musculus) (UniProt P42227); assay: Inhibition of zymosan-induced STAT3 phosphorylation in mouse MHS cells assessed as phosphorylated STAT3 level at 1.5 ug/ml by Western blot analysis relative to tubulin (reference value: 2.1); type: cell-based; in short: as §1
Mus musculus [3] = organism: Mus musculus; assay: Antiinflammatory activity in mouse MHS cells assessed as reduction in zymosan-induced nitrite production at 1.5 to 15 ug/ml preincubated for 30 mins followed by zymosan challenge and measured after 6 to 24 hrs by Griess assay; type: functional, cell-based
In short: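 MH-S cells pretreated for 30 min, then given zymosan 10 μg/mL for 24 h. Supernatant nitrite reacted with equal volumes of 0.1% NED and 1% sulfanilamide in 5% phosphoric acid, 10 min in the dark. Absorbance read at 520 nm. Mean ± SD, n≥3.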

[4] = Antiinflammatory activity in mouse MHS cells assessed as reduction in zymosan-induced COX2 protein expression at 1.5 ug/ml preincubated for 30 mins followed by zymosan challenge and measured after 6 to 24 hrs by Western blotting analysis relative to control (reference value: 2.2 +/- 1.8); type: functional
[5] = Effect on iNOS protein expression in mouse MHS cells at 15 ug/ml after 30 mins by Western blotting analysis relative to tubulin (reference value: 1); type: ADME, cell-based; settings: 0.5 h
Mus musculus [6] = organism: Mus musculus; assay: Antiinflammatory activity in mouse MHS cells assessed as reduction in zymosan-induced IL-6 protein expression at 1.5 to 15 ug/ml preincubated for 30 mins followed by zymosan challenge and measured after 6 to 24 hrs; type: functional, cell-based
In short: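 MH-S cells pretreated for 30 min, then given zymosan 10 μg/mL for 24 h. IL-6 and TNFα protein in culture supernatant assessed by cytokine array. Values normalized to control; mean ± SD, n≥3.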

[7] = target: T1, I-kappa-B kinase (Mus musculus); assay: Inhibition of zymosan-induced IKK phosphorylation in mouse MHS cells by Western blot analysis; type: cell-based; in short: as §1
Mus musculus [8] = assay: Antiinflammatory activity in zymosan induced C57BL/6 mouse model of lung injury assessed as reduction in thinkened basement membrane at 4 mg/kg, ip pretreated for 3 days followed by zymosan challenge and measured after 24 hrs by H and E staining based microscopic analysis; type: functional, organism-based
In short: (§2)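 Male C57BL/6 mice dosed i.p. for 3 days, then given zymosan (4 mg/kg, i.t.) or saline. Lungs harvested 24 h later. Right lung fixed in 10% formalin, embedded in paraffin, cut into 5 μm sections, stained with H&E or Masson's trichrome and examined by microscopy. Collagen also measured by hydroxyproline assay on lung lysates. Mean ± SD, n≥4.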

Mus musculus [9] = organism: Mus musculus; assay: Antiinflammatory activity in mouse MHS cells assessed as reduction in zymosan-induced iNOS mRNA expression preincubated for 30 mins followed by zymosan challenge and measured after 6 to 24 hrs by TRIzol reagent based qRT-PCR analysis; type: functional, cell-based
In short: (§3)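 MH-S alveolar macrophages grown in RPMI 1640 with 10% FBS at 37 °C and 5% CO2. Cells pretreated for 30 min, then given zymosan 10 μg/mL for 6 h. mRNA measured by SYBR Green real-time PCR (95 °C 10 min; 42 cycles of 95 °C 10 s, 60 °C 60 s) with actin as reference. Normalized to control; mean ± SD, n≥3.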

[10] = Antiinflammatory activity in mouse MHS cells assessed as reduction in zymosan-induced COX2 protein expression at 15 ug/ml preincubated for 30 mins followed by zymosan challenge and measured after 6 to 24 hrs by Western blotting analysis relative to control (reference value: 2.2 +/- 1.8); type: functional
[11] = target: Tyrosine-protein kinase JAK1 (Mus musculus) (UniProt P52332); assay: Inhibition of zymosan-induced JAK1 phosphorylation in mouse MHS cells assessed as phosphorylated JAK1 level at 1.5 ug/ml by Western blot analysis relative to tubulin (reference value: 2.2); type: cell-based; in short: as §1
Mus musculus [12] = assay: Effect on morphological changes in lungs of C57BL/6 mouse at 4 mg/kg, ip administered for 3 days by H and E staining based microscopic analysis; type: ADME, organism-based; settings: in vivo, 72 h; in short: as §2
[13] = Cytotoxicity against mouse MHS cells assessed as effect on cell viability at 1.5 to 15 ug/ml measured after 30 mins by sulforhodamine B assay; type: cell-based; settings: 0.5 h
Mus musculus [14] = assay: Antiinflammatory activity in zymosan induced C57BL/6 mouse model of lung injury assessed as reduction in collagen deposition at 4 mg/kg, ip pretreated for 3 days followed by zymosan challenge and measured after 24 hrs by hydroxyproline assay; type: functional, organism-based; in short: as §2
Mus musculus [15] = organism: Mus musculus; assay: Antiinflammatory activity in mouse MHS cells assessed as reduction in zymosan-induced TNFalpha mRNA expression preincubated for 30 mins followed by zymosan challenge and measured after 6 to 24 hrs by TRIzol reagent based qRT-PCR analysis; type: functional, cell-based; in short: as §3
Mus musculus [16] = assay: Antiinflammatory activity in zymosan induced C57BL/6 mouse model of lung injury assessed as reduction in PGE2 production in BALF at 4 mg/kg, ip pretreated for 3 days followed by zymosan challenge and measured after 24 hrs by ELISA; type: functional, organism-based
In short: (§4)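 Male C57BL/6 mice, 25–30 g. Dosed i.p. daily for 3 days, then zymosan 4 mg/kg in 40 μL saline given by intratracheal instillation. After 24 h, BALF collected with five 0.2 mL PBS washes and centrifuged. Supernatant assayed for PGE2 and total protein. Cells counted by hemocytometer, and ≥300 cells on stained smears scored for differential counts. Left lung weighed, dried at 48 °C for 48 h, reweighed for wet/dry ratio.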

[17] = target: Signal transducer and activator of transcription 3 (Mus musculus) (UniProt P42227); assay: Effect on STAT3 phosphorylation in mouse MHS cells assessed as phosphorylated STAT3 level at 15 ug/ml by Western blot analysis relative to tubulin (reference value: 1); type: cell-based
[18] = Effect on PGE2 level in mouse MHS cells at 1.5 to 15 ug/ml after 30 mins; settings: 0.5 h
[19] = target: Transcription factor p65 (Mus musculus) (UniProt Q04207); assay: Inhibition of zymosan-induced NFkappaB p65 nuclear translocation in mouse MHS cells at 15 ug/ml by DAPI staining based immunofluorescence microscopic analysis; type: cell-based
In short: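 MH-S cells on coverslips pretreated, then given zymosan 10 μg/mL for 3 h. Fixed in 4% paraformaldehyde, permeabilized with 1% Triton X-100, blocked with 4% skim milk. Anti-p65 at 4 °C overnight, FITC secondary 1 h, DAPI nuclear counterstain. Fluorescence microscopy; at least three experiments.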

[20] = Antiinflammatory activity in mouse MHS cells assessed as reduction in zymosan-induced iNOS protein expression at 15 ug/ml preincubated for 30 mins followed by zymosan challenge and measured after 6 to 24 hrs by Western blotting analysis relative to control (reference value: 2.93 +/- 0.84); type: functional
[21] = target: Signal transducer and activator of transcription 3 (Mus musculus) (UniProt P42227); assay: Inhibition of zymosan-induced STAT3 phosphorylation in mouse MHS cells assessed as phosphorylated STAT3 level at 15 ug/ml by Western blot analysis relative to tubulin (reference value: 2.1); type: cell-based; in short: as §1
Mus musculus [22] = assay: Antiinflammatory activity in zymosan induced C57BL/6 mouse model of lung injury assessed as reduction in wet to dry lung edema ratio at 4 mg/kg, ip pretreated for 3 days followed by zymosan challenge and measured after 24 hrs; type: functional, organism-based; in short: as §4

Chain of Signal transducer and activator of transcription 3 (Mus musculus) (P42227 whole entry): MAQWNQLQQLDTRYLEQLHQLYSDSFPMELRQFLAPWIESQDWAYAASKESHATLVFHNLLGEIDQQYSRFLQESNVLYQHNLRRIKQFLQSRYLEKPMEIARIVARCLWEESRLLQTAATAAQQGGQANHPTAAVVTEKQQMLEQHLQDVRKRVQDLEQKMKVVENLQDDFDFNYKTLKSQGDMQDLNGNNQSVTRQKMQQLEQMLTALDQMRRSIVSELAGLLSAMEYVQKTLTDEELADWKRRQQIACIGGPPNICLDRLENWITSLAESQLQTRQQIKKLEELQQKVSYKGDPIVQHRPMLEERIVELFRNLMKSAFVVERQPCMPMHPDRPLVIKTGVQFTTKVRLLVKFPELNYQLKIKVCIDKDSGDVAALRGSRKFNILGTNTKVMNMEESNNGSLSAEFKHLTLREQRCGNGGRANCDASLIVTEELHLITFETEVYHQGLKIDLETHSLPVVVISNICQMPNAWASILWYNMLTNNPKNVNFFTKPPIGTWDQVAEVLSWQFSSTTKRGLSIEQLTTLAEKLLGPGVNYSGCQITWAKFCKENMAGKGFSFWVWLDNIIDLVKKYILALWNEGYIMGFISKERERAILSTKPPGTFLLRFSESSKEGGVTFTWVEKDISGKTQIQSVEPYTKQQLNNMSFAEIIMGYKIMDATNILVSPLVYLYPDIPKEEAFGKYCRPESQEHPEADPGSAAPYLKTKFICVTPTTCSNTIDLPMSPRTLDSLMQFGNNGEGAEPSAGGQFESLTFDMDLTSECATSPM
Chain of Tyrosine-protein kinase JAK1 (Mus musculus) (P52332 whole entry): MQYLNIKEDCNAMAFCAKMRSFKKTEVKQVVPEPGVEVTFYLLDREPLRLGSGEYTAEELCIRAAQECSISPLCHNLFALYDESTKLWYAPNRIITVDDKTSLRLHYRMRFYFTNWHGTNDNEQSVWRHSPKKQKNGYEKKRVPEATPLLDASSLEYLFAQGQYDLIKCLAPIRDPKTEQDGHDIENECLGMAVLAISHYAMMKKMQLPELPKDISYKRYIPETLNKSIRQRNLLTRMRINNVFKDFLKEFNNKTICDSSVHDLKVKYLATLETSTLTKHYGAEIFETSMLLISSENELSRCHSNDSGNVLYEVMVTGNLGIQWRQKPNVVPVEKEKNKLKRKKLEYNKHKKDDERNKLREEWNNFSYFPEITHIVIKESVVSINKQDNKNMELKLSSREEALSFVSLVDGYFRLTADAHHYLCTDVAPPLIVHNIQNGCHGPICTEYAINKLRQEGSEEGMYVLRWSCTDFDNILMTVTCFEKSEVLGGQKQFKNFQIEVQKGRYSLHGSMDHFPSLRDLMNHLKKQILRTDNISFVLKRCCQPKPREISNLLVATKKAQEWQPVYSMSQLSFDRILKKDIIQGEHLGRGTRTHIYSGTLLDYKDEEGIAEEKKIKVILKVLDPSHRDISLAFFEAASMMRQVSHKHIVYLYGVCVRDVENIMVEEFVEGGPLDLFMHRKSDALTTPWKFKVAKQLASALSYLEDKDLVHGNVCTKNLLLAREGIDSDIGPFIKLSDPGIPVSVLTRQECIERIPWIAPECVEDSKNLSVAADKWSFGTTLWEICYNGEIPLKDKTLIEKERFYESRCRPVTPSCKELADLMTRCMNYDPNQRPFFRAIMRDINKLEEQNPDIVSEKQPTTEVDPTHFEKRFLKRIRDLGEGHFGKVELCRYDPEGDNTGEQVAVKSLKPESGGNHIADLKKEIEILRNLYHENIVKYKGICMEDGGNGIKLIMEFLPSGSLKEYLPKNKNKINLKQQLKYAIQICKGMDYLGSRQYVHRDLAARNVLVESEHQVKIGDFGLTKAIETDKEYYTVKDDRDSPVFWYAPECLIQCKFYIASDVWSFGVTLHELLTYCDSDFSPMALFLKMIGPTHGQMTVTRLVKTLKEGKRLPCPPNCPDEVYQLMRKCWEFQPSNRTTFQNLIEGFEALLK
Chain of Transcription factor p65 (Mus musculus) (Q04207 whole entry): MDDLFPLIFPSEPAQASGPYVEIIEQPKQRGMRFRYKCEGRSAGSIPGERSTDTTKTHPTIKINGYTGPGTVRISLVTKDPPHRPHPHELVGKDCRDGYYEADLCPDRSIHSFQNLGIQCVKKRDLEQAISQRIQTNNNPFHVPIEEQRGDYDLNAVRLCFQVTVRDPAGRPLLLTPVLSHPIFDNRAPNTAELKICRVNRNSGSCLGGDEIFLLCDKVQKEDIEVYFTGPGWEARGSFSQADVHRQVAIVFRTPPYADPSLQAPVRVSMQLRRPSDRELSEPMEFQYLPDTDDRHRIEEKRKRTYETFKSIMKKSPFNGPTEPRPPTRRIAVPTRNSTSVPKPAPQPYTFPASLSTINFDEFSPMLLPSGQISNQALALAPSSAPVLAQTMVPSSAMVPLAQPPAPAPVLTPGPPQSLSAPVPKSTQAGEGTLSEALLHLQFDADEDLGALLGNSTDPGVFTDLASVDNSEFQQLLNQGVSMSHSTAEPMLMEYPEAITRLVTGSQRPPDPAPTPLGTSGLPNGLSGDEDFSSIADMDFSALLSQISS

In the case of CC(C)=CCOc1c2occc2cc2ccc(=O)oc12 [PENTOSALEN], the fold change (FC) [1] is reported as 1.2, the fold change (FC) [2] is reported as 1.8 and the Activity (Mus musculus [3]) is reported as “Active”. For the same molecule, the “fold change (FC)” value [4] was 2.2, the “fold change (FC)” value [5] was 0.9 and the Activity (Mus musculus [6]) was “Active”. For the same molecule, the inhibition [7] was “Dose-dependent effect”, the Activity (Mus musculus [8]) was “Active” and the Activity (Mus musculus [9]) was “Dose-dependent effect”. The “fold change (FC)” value [10] was 1.8, the fold change (FC) [11] was 2.2 and the Activity (Mus musculus [12]) was “Non-Toxic”. The Activity [13] was “Non-Toxic”, the Activity (Mus musculus [14]) was “Active” and the Activity (Mus musculus [15]) was “Dose-dependent effect”. For the same molecule, the Activity (Mus musculus [16]) was “Active”, the fold change (FC) [17] was 1.2 and the Activity [18] was “Non-Toxic”. The inhibition [19] was “Active”, the “fold change (FC)” value [20] was 1.5 and the fold change (FC) [21] was 1.3. For the same molecule, the Activity (Mus musculus [22]) was “Active”.
